Shown are actives, neighbours in structure and some others; about 2.4% of the full set was active somewhere.
TAG inh = inhibitors of triacylglycerol accumulation, primary screen, cell-based, uHTS, fluorescence, H9c2; H9c2 cells, Nile Red lipid (TAG) fluorescence; cells loaded with 200 µM oleic acid; inhibition, % at 12.5 µM; AID 651582, 2012; 230,000 tested, 0.66% active;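 active means pattern-corrected inhibition of lipid staining of at least 50% with the nuclear-stain viability signal not falling by more than 50%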;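 further: 0% = DMSO wells and 100% = triacsin C control wells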
MC4R antag cAMP = MC4R antagonists of cAMP signaling, primary screen, cell-based, TR-FRET, antagonist arm of biased-ligand search | MC4R-expressing cells, MTII-stimulated cAMP, LANCE TR-FRET | inhibition, % at 6.5 µM | 360,000 tested, 0.48% active | AID 540295, 2011;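 active means inhibition above its plate's cutoff, the mean of tested wells on that plate plus 3 SD, cut at about 29% in these data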;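 further: 0% = Melanotan II alone and 100% = Melanotan II plus saturating MCL0020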
Target sequence (P32245 whole entry, looked up): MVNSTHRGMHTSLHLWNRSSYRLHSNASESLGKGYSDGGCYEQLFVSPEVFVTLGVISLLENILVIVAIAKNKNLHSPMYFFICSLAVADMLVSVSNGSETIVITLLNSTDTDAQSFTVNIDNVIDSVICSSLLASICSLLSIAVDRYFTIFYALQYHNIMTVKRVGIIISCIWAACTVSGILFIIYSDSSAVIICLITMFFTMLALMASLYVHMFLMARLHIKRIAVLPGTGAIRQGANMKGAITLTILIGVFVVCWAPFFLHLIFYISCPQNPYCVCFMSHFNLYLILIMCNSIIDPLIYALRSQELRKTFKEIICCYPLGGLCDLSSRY
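Material: U2OS-MC4R stable cell line | Reagent: Melanotan II challenge after compound preincubation | Doses: One concentration, 6.5 µM nominal | Incubation: 30-min compound preincubation, 1-h Melanotan II challenge, 1-h detection, room temperature | Signal: TR-FRET cAMP assay | Replicates: One well per compound, no replicates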
MC4R ag barr = MC4R agonists recruiting beta-arrestin, primary screen, cell-based, luminescence, agonist arm of biased-ligand search | activation, % at 8.9 µM | U2OS MC4R beta-arrestin complementation; percent of melanotan II response, DMSO zero | 360,000 tested, 0.98% active;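 active means activation above a per-plate cutoff, the mean activation of sample wells on that plate plus 3 SD, cut at about 8% in these data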
TbMetRS inhib = T. brucei MetRS inhibitors, primary screen, biochemical, luminescence; methionyl-tRNA synthetase (Trypanosoma brucei brucei); purified T. brucei MetRS, ATP depletion, Kinase-Glo luminescence; inhibition, % at 11.9 µM; 360,000 tested, 0.4% active; AID 624268, 2012;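 active means inhibition above a per-plate cutoff of the control wells' mean inhibition plus 3 SD, cut at about 5.5% in these data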;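 further: 0% = DMSO wells median and 100% = median of wells with control inhibitor compound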
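System: purified T. brucei MetRS enzyme / Detection: Kinase-Glo luciferase luminescence reporting remaining unconsumed ATP / Medium: HEPES buffer with MgCl2, KCl, DTT, spermine, BSA, pyrophosphatase / Replication: singlicate, one well per compound / Evaluation: percent inhibition relative to median high and low control wells / Schedule: 2 h aminoacylation at 25 °C after 15 min preincubation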
NTR1 agonist = agonists of human NTR1, primary screen, imaging, U2OS cells, beta-arrestin-GFP, high content; activation, % at 20 µM; NTR1-U2OS beta-arrestin-GFP spot imaging, agonist mode; 330,000 tested, 0.17% active; Neurotensin receptor type 1 (Homo sapiens), P30989; AID 493036, 2011;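 active means activation at or above 40% of the spot to cytoplasm intensity ratio, with at least 20 cells analyzed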;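 further: 0% = DMSO without peptide and 100% = 100 nM NTR1 peptide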
aDG glyco up = activators of alpha-DG glycosylation, primary screen, uHTS, Pro5-aDG cells, AlphaScreen; alpha-DG glycosylation AlphaScreen (IIH6); 0% Pro5, 100% B10-LARGE cell signal; activation, % at 10 µM; 360,000 tested, 0.22% active; AID 624168, 2012;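 active means activation of at least 8% versus controls, or a plate z-score of at least 8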;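 further: Pro5 are CHO cells carrying HIG-tagged alpha-DG that lacks glycosylation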
MC4R barr ag = MC4R beta-arrestin agonists, retest, confirmation, cell-based, luminescence, U2OS; shares compounds with MC4R ag barr; U2OS MC4R beta-arrestin recruitment; scaled DMSO 0%, Melanotan II 100%; activation, % at 8.9 µM; 2,400 tested, 31% active; AID 602192, 2012;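 active means mean activation across replicates above the hit cutoff set in the earlier primary screen, cut at about 8% in these data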
MOR-DOR barr ag = agonists of MOR-DOR heterodimerization, counter-screen for MC4R biased agonist project, cell-based, luminescence; U2OS PathHunter beta-arrestin, beta-gal luminescence; percent of deltorphin B response, DMSO zero; 2,400 tested, 5.8% active; shares compounds with MC4R ag barr; activation, % at 9.2 µM;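 active means mean activation across replicates exceeds the hit threshold derived in the earlier primary screen, cut at about 18% in these data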;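 further: 100% = deltorphin B at 0.9 µM final and 0% = DMSO alone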
* = called active by the depositor; x = no result shown.

SMILES	TAG inh	MC4R antag cAMP	MC4R ag barr	TbMetRS inhib	NTR1 agonist	aDG glyco up	MC4R barr ag	MOR-DOR barr ag
CSc1ccccc1NC(=O)c1cc(-c2cccs2)on1	x	-2	9.8*	0	9	0	7	5
CC(=O)NCCNc1nc2cc(-c3ccc4c(ccn4C)c3)sc2c(=O)n1C	11	2	-1	0	x	0	x	x
Cc1cccnc1C(NC(=O)C1CCN(CCCc2ccccc2)CC1)c1ccc(Cl)cc1 (configuration not stated)	-6	11	-2	0	x	1	x	x
COC(=O)c1ccc(OCC(=O)Nc2ccsc2C(=O)OC)cc1	4	20	6	0	1	0	x	x
c1cc2ccc3ccc(-n4cnnn4)c4ccc(c1)c2c34	-32	-12	31*	0	6	0	6	6
COC(=O)c1sccc1NC(=O)COc1ccc(F)cc1Cl	-16	13	10*	-1	12	1	2	3
O=C(COC(=O)/C=C/c1cccs1)Nc1nc(-c2ccccc2)cs1	-5	18	32*	0	5	0	5	7
Cc1cccc(NC(=O)c2sc3nc(-c4ccc(F)cc4)cn3c2C)n1	x	14	12*	-1	3	1	7	5
COC(=O)c1ccccc1NC(=O)c1cccc(NC(=O)CSCc2ccccc2)c1C	x	-3	18*	-1	2	0	5	4
Oc1ccc(Br)c(CN2CCN(c3ncc(Cc4ccccc4)cn3)CC2)c1	x	x	x	0	x	3	x	x
CCOc1ccc2nc3cc(NCc4ccc(OC)cc4)ccc3c(N)c2c1	x	19	13*	0	1	0	15*	15
Cc1nc2ccccc2n1C(C)c1nc2ccccc2n1CC(=O)c1ccc(OC(F)(F)F)cc1 (configuration not stated)	x	x	x	0	x	0	x	x
O=C(Nc1ccc2nn(-c3ccccc3)nc2c1)c1cccs1	x	11	10*	0	3	0	1	3
O=C1OC(c2ccccc2)(c2ccc(O)cc2)c2ccccc21 (configuration not stated)	-24	4	55*	0	x	0	48*	4
COc1ccc(C(=O)Nc2cc(-c3ccc(C)cc3)no2)cc1	x	-1	9.8*	-2	0	0	-2	5
Cc1ccc2nc(NC(=O)CS(=O)(=O)Cc3ccccc3)sc2c1	0	1	2	0	-1	0	x	x
COc1ccc(NC(=O)CSc2nnc(Cc3ccc(C)cc3)c(=O)n2N)cc1OC	37	3	-3	0	-1	0	x	x
Cc1occc1-c1nnc(SCC(=O)Nc2nc(C(C)(C)C)cs2)o1	x	21	12*	0	4	2	4	6
CCOC(=O)C1=C(CC)Nc2ccccc2N=C1NC(=O)c1cc(C)on1	-3	7	0	0	-2	0	x	x
O=C(Nc1cccc(-c2nc3cccnc3s2)c1)C1c2ccccc2Oc2ccccc21	97	2	10*	0	-1	0	3	8
O=C(CSc1nc(Cc2ccccc2)nc2ccccc12)Nc1ccc2c(c1)OCCO2	x	-1	14*	-1	8	0	1	3
O=C(NCCc1ccccc1)c1ccc(-c2ccccc2C(F)(F)F)o1	x	x	x	x	11	x	x	x
CC(C)[C@H](NC(=O)Cc1ccccc1)C(=O)OCc1cc(=O)n2c(n1)sc1ccccc12	11	25	14*	1	2	0	2	4
Cc1ccc(F)cc1C(=O)N1CCCC(C)(C(=O)NS(=O)(=O)C2CC2)C1 (configuration not stated)	-9	4	-2	0	x	0	x	x
O=C(CCl)NC(Cc1ccccc1)C(=O)OCC(=O)c1ccc(-c2ccccc2)cc1 (configuration not stated)	11	10	14*	0	x	0	2	6
SMILES	TAG inh	MC4R antag cAMP	MC4R ag barr	TbMetRS inhib	NTR1 agonist	aDG glyco up	MC4R barr ag	MOR-DOR barr ag
CNc1nc(N/N=C/c2cc3c(cc2[N+](=O)[O-])OCO3)nc(Nc2ccccc2)n1	22	16	25*	0	3	-1	8	10
O=C(NCC1CC1)c1ccc(-n2ccnc2)c2ccoc12	14	11	0	0	x	0	x	x
CCc1ccc(S(=O)(=O)/N=C2\C=CC(=O)c3ccccc32)cc1	x	x	x	x	-1	x	x	x
O=c1cccc(-c2cccc3ccccc23)o1	x	x	x	-1	x	0	x	x
Cc1cc(=O)oc2cc(NC(=O)c3cc4ccccc4o3)ccc12	x	x	x	x	-1	x	x	x
O=C(c1ccco1)N1CCN(C(=O)c2ccc(COc3ccc4c(c3)CCC4)o2)CC1	-26	-5	3	-2	0	0	x	x
CC(O)(c1cccnc1)c1nc(-c2cccc3cccnc23)cs1 (configuration not stated)	-1	4	1	0	x	0	x	x
O=C(Nc1ccc(O)c(-c2nc3ccccc3s2)c1)c1cccs1	x	6	24*	-1	7	0	8	-1
Cc1ccccc1-c1cc2nc(NCc3ccc(N(C)C)cc3)n(C)c(=O)c2s1	-3	18	0	0	x	0	x	x
COc1ccc(NC(=O)/C(C#N)=C/c2ccc[nH]2)c(OC)c1	0	-3	10*	0	0	0	-2	12
CCOc1cc(/C=N/N=C(\N)c2nonc2N)cc(Br)c1OCc1cccc2ccccc12	39	1	31*	-1	1	-1	11*	8
COc1ccc(-c2cc(NC(C)=O)c3ncc(-c4ccc(OC)c(OC)c4)n3c2)c(OC)c1	-5	-14	6	0	x	0	x	x

Bioassay records: PubChem, several laboratories
